{"source": "the EternaBench riboswitch data", "test_system": "MS2 coat protein", "experiment": "apparent Kd, MS2 coat protein; higher = weaker binding; RNA-MaP array; FMN 200 µM where present", "in_short": "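Stalled E. coli RNA polymerase transcribed the designs on Illumina sequencing-chip clusters. SNAP-549-labelled MS2 coat protein was titrated from 0.7 or 1.5 nM, doubling to 3 µM, without and then with constant ligand, in 100 mM Tris-HCl pH 7.5, 80 mM KCl, 4 mM MgCl2, BSA, DTT, yeast tRNA and Tween-20. Per-cluster binding curves were fitted to green signal normalised to red-channel RNA signal and control-cluster median Fmax. The apparent Kd is the median of the filtered fits.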", "key": {"[1]": {"conditions": "designed as: OFF switch for flavin mononucleotide, no ligand"}, "[2]": {"conditions": "ligand present: flavin mononucleotide, designed as: OFF switch for flavin mononucleotide"}, "[3]": {"conditions": "designed as: ON switch for flavin mononucleotide, no ligand"}, "[4]": {"conditions": "ligand present: flavin mononucleotide, designed as: ON switch for flavin mononucleotide"}}, "data": [{"sequence": "AGAUCCUGAGUCAGGAUAUAGAGACGGUAGUCGGGCUAGAAGGGACAUGAGGAUCACCCAUGUGGGUUCUUGCC", "values": [{"measurement": "apparent Kd", "setting": "[1]", "value": 10.7, "unit": "nM"}, {"measurement": "apparent Kd", "setting": "[2]", "value": 13.1, "unit": "nM"}]}, {"sequence": "AAGGAACGAGGAUAUGCAGGUUGAGCUCGAGUUCGACCGGAACAUGAGGAUCACCCAUGUAGAAGGUGUAUCCC", "values": [{"measurement": "apparent Kd", "setting": "[1]", "value": 24.1, "unit": "nM"}, {"measurement": "apparent Kd", "setting": "[2]", "value": 24.4, "unit": "nM"}]}, {"sequence": "AGGUUUGGAGAGAAGGGCUAAUGGGUUUCGUUUGAGGUAUUCGCAACAUGAGGAUCACCCAUGUAGCAGGAUAUCUCAAAACUA", "values": [{"measurement": "apparent Kd", "setting": "[1]", "value": 4.88, "unit": "nM"}, {"measurement": "apparent Kd", "setting": "[2]", "value": 7.95, "unit": "nM"}]}, {"sequence": "CUUAGUUUGUAGAAGGGUGACAUGAGGAUCACCCAUGUGCGUCGCCUGGAAGACCAGGGUACGCCACAGGAUAUACAAAGUAAG", "values": [{"measurement": "apparent Kd", "setting": "[3]", "value": 46.7, "unit": "nM"}, {"measurement": "apparent Kd", "setting": "[4]", "value": 23.1, "unit": "nM"}]}, {"sequence": "GGAUGUCAAAGACAUCCAAAUCGAACAUGAGGAUCACCCAUGUAGGAUAUGCUACUCAAAGAGUAGCAGAAGGACAUGUGCUUU", "values": [{"measurement": "apparent Kd", "setting": "[1]", "value": 41.5, "unit": "nM"}, {"measurement": "apparent Kd", "setting": "[2]", "value": 223, "unit": "nM"}]}, {"sequence": "AAAUAAACUAGCAAAAUUUCCUCACAUGAGGAUCACCCAUGUAAGGAUAUCUGUCCUAAAAGGACAGAGAAGGUACGUGCUAGG", "values": [{"measurement": "apparent Kd", "setting": "[1]", "value": 4.53, "unit": "nM"}, {"measurement": "apparent Kd", "setting": "[2]", "value": 4.63, "unit": "nM"}]}, {"sequence": "ACAAGAUCAGGAUAUACAUGAGGAUCACCCAUGUAUUUCAAAAAGGGACUUUCUUUAUGUAGAAGGGAUCUUGU", "values": [{"measurement": "apparent Kd", "setting": "[1]", "value": 50.8, "unit": "nM"}, {"measurement": "apparent Kd", "setting": "[2]", "value": 67.2, "unit": "nM"}]}, {"sequence": "CAGCGCUGUUGAGAGGAUAUGCGGUGAUGGACAUGAGGAUCACCCAUGUUAGCGACAGCAUUACGGCAGAAGGCUUCACAGCUGC", "values": [{"measurement": "apparent Kd", "setting": "[3]", "value": 51.1, "unit": "nM"}, {"measurement": "apparent Kd", "setting": "[4]", "value": 14.6, "unit": "nM"}]}, {"sequence": "GGAAAGAUGUUAGGAUAUGGCUUCCCGGUGAAGCCAGAAGGAACAUGAGGAUCACCCAUGUAAAGCGAGUGGCUCUUCUCUGGA", "values": [{"measurement": "apparent Kd", "setting": "[1]", "value": 18.6, "unit": "nM"}, {"measurement": "apparent Kd", "setting": "[2]", "value": 65.9, "unit": "nM"}]}, {"sequence": "UGGAUCAUGGGAGGAUAUCCUCAAGAGACAUGAGGAUCACCCAUGUAUUAUAAGCCUAAUGGCAUGGAGAAGGCCCAUGAUCCU", "values": [{"measurement": "apparent Kd", "setting": "[3]", "value": 377, "unit": "nM"}, {"measurement": "apparent Kd", "setting": "[4]", "value": 54, "unit": "nM"}]}, {"sequence": "GUGGUGUAGAUACAGGAUAUGUUGCUCGUAACAUGAGGAUCACCCAUGUAUCUAUGAGAAUAAAUGCAGAAGGGUGCACACCACU", "values": [{"measurement": "apparent Kd", "setting": "[3]", "value": 549, "unit": "nM"}, {"measurement": "apparent Kd", "setting": "[4]", "value": 30.1, "unit": "nM"}]}, {"sequence": "AAUUCGUCAGGAUAUGCAUGUAAUUGUUACAUUUCUCCGUUGCAGAAGGGACAUGAGGAUCACCCAUGUAAGUC", "values": [{"measurement": "apparent Kd", "setting": "[1]", "value": 29.7, "unit": "nM"}, {"measurement": "apparent Kd", "setting": "[2]", "value": 28.7, "unit": "nM"}]}, {"sequence": "AGAAGACAUGAGGAUCACCCAUGUAAGGAUAUUGGAGGUUAGGGAUGCUGGAGUUGGACAAGAAGGUACAGGUG", "values": [{"measurement": "apparent Kd", "setting": "[1]", "value": 52.8, "unit": "nM"}, {"measurement": "apparent Kd", "setting": "[2]", "value": 50.9, "unit": "nM"}]}, {"sequence": "AAUAAUUAGUGAGGAUAUACAUAAUUUAUUACUGUAGAAGGCACAAACCUCAAGACAUGAGGAUCACCCAUGUGGUAUUUAAAU", "values": [{"measurement": "apparent Kd", "setting": "[1]", "value": 213, "unit": "nM"}, {"measurement": "apparent Kd", "setting": "[2]", "value": 390, "unit": "nM"}]}, {"sequence": "AGUGUGGGAGGAUAUACAUGAGGAUCACCCAUGUGAGUUGGCUCACAUGCUACGCUUCGUAGAAGGCCCAAAGA", "values": [{"measurement": "apparent Kd", "setting": "[1]", "value": 88.8, "unit": "nM"}, {"measurement": "apparent Kd", "setting": "[2]", "value": 290, "unit": "nM"}]}, {"sequence": "CUUUUGUGAGGAUAUUAGUAGUAAAUAAAUAAAAUUACUACUGAGAAGGCACAUGAGGAUCACCCAUGUUCCUC", "values": [{"measurement": "apparent Kd", "setting": "[1]", "value": 33.7, "unit": "nM"}, {"measurement": "apparent Kd", "setting": "[2]", "value": 317, "unit": "nM"}]}, {"sequence": "UCACGGGAUUGAGGAUAUAUAUUAAUUUUUUUUAUAGAAGGCAAAUUGUUAGAUUAUUCACUAUACAUGAGGAUCACCCAUGUU", "values": [{"measurement": "apparent Kd", "setting": "[1]", "value": 29.3, "unit": "nM"}, {"measurement": "apparent Kd", "setting": "[2]", "value": 26.6, "unit": "nM"}]}, {"sequence": "GACAAACAUGAGGAUCACCCAUGUUCAGACGAACAAGGAUAUGUGUGGAAACCGUACUAUACAGAAGGUGUCUGUC", "values": [{"measurement": "apparent Kd", "setting": "[3]", "value": 39.7, "unit": "nM"}, {"measurement": "apparent Kd", "setting": "[4]", "value": 23.8, "unit": "nM"}]}, {"sequence": "UUCGUGCAGCUUUGCUGUACGCGUACAUGAGGAUCACCCAUGUAGGAUAUGGUAGGCAAAGUUUACUAGAAGGAUAUAGUGAUC", "values": [{"measurement": "apparent Kd", "setting": "[1]", "value": 13.2, "unit": "nM"}, {"measurement": "apparent Kd", "setting": "[2]", "value": 14.3, "unit": "nM"}]}, {"sequence": "GUCAGCUCGUGAGGAUAUACAACACUGCUUCGACAGUGUAUUAAGAUCACAUGAGGAUCACCCAUGUAGAAGGCACGAGCUGAU", "values": [{"measurement": "apparent Kd", "setting": "[1]", "value": 13.6, "unit": "nM"}, {"measurement": "apparent Kd", "setting": "[2]", "value": 211, "unit": "nM"}]}, {"sequence": "AUUGUGUGAGGAUAUUAGUAGUAAAUGAAUAAAAUUAUUACUGAGAAGGCACAUGAGGAUCACCCAUGUUCCUU", "values": [{"measurement": "apparent Kd", "setting": "[1]", "value": 19.1, "unit": "nM"}, {"measurement": "apparent Kd", "setting": "[2]", "value": 138, "unit": "nM"}]}, {"sequence": "AUUUUAAUGUCAGGAUAUGUUAGUUAAUACAUAGUAGAAGGGAUAAUUAUACUCAUGUACAUGAGGAUCACCCAUGUUAAAUAA", "values": [{"measurement": "apparent Kd", "setting": "[3]", "value": 151, "unit": "nM"}, {"measurement": "apparent Kd", "setting": "[4]", "value": 80.7, "unit": "nM"}]}, {"sequence": "CGUAAGAUGCAGAAGGUGUUAGCUAGAGCUACGACAUGAGGAUCACCCAUGUACUAGAAACAGUACAAGGAUAUGCAUCUUACA", "values": [{"measurement": "apparent Kd", "setting": "[3]", "value": 17.3, "unit": "nM"}, {"measurement": "apparent Kd", "setting": "[4]", "value": 5.75, "unit": "nM"}]}, {"sequence": "CAGAAGUCAGGAUAUGCUGCUCGUCACUUGCGUGAUGAGUAGCAGAAGGGACAUGAGGAUCACCCAUGUAAAGA", "values": [{"measurement": "apparent Kd", "setting": "[1]", "value": 63.1, "unit": "nM"}, {"measurement": "apparent Kd", "setting": "[2]", "value": 113, "unit": "nM"}]}]}
